Measured values: ChEMBL document CHEMBL1138635, “Myxopyronin B analogs as inhibitors of RNA polymerase, synthesis and biological evaluation” (Bioorg Med Chem Lett, 2004)
≈ marks a conversion by molar mass, not a printed value.

Legend:
[1] = system: Escherichia coli; assay: Minimum inhibitory concentration against Escherichia coli; assay type: functional
In short: (§1)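 Growth inhibition by serial dilution. MIC reported in µg/mL as the average of triplicate measurements.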

[2] = system: Staphylococcus aureus; assay: Minimum inhibitory concentration against Staphylococcus aureus; assay type: functional; in short: as §1
[3] = system: Escherichia coli; assay: Minimum inhibitory concentration against Escherichia coli (Tol C); assay type: functional; in short: as §1
[4] = target: DNA-directed RNA polymerase subunit beta (Escherichia coli K-12) (UniProt P0A8V2); assay: In vitro percent inhibition against RNA polymerase of Escherichia coli in nucleotide coupled NADPH/pyrophosphate release assay at 10 uM; assay type: functional
DNA-directed RNA polymerase subunit beta (Escherichia coli K-12), sequence (P0A8V2 whole entry, looked up): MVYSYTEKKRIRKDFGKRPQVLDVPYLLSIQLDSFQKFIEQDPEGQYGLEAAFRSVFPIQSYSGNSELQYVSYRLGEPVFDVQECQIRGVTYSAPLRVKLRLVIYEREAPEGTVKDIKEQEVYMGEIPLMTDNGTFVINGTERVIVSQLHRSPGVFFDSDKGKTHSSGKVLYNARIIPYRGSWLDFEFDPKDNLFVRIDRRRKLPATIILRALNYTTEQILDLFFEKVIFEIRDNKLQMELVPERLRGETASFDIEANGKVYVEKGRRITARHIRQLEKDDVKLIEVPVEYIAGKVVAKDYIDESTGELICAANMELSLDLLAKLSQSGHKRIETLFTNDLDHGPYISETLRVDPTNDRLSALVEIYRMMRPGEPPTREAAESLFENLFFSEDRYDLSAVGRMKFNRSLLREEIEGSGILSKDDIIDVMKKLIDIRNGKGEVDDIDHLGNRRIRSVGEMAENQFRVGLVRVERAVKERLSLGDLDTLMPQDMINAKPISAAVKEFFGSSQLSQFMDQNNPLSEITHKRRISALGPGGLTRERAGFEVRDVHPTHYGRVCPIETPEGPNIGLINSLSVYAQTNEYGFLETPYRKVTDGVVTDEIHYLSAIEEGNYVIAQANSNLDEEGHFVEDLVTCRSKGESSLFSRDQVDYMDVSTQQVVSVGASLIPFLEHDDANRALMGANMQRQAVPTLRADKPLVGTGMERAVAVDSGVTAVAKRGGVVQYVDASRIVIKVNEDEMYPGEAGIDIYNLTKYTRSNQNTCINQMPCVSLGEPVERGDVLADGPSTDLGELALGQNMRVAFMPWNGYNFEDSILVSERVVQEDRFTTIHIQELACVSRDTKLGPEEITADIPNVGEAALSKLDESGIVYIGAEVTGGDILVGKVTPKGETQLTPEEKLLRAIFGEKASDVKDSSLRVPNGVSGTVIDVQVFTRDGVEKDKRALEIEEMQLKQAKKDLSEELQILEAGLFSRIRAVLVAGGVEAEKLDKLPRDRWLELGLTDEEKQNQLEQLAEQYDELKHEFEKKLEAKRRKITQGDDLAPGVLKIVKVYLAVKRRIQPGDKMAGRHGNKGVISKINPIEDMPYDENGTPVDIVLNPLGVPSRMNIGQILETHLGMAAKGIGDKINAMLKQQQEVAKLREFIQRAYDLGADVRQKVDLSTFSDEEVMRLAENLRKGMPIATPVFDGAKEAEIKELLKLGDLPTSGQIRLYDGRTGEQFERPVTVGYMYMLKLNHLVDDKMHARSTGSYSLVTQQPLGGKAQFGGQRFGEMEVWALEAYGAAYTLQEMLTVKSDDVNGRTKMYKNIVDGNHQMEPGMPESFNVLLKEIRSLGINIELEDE
In short: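 E. coli RNA polymerase activity measured in a nucleotide-coupled NADPH/pyrophosphate release assay. NADPH was read by fluorescence (emission ~440 nm) rather than absorbance at 340 nm. For weaker inhibitors, percent inhibition was recorded at 10 µM instead of an IC50.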

[5] = target: DNA-directed RNA polymerase subunit beta (Escherichia coli K-12, UniProt P0A8V2); assay: In vitro inhibitory activity against RNA polymerase of Escherichia coli
DNA-directed RNA polymerase subunit beta, sequence (P0A8V2 whole entry): as the sequence (P0A8V2 whole entry, looked up) above
In short: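 E. coli RNAP activity measured by a nucleotide-coupled assay that links pyrophosphate release to NADPH. NADPH was read by fluorescence (emission ~440 nm) instead of absorbance at 340 nm. IC50 was determined; for weak inhibitors, percent inhibition at 10 µM was reported instead. Selected compounds were also tested by radiolabeled nucleotide incorporation into RNA.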

SMILES | MIC [1] | MIC [2] | MIC [3] | inhibition [4] | IC50 [5]
CCCC/C(C)=C/C=C/C(=O)c1c(O)cc(C(C)CC/C=C/NC(=O)OC)oc1=O (centres undefined) | > 64 µg/mL | 64 µg/mL (≈ 153 µM) | 32 µg/mL (≈ 76.6 µM) | 70% | 
CCC(=O)c1c(O)cc(C(C)CC/C=C/NC(=O)OC)oc1=O (centres undefined) | > 64 µg/mL | > 64 µg/mL | > 64 µg/mL | < 20% | 
CCCC/C(C)=C/C=C(\C)C(=O)c1c(O)cc(C(C)CC/C=C/NC(=O)OCCN2CCOCC2)oc1=O (centres undefined) | > 64 µg/mL | > 64 µg/mL | > 64 µg/mL | < 20% | 
CCCC/C(C)=C/C=C(\C)C(=O)c1c(O)cc(C(C)CCCC=O)oc1=O (centres undefined) | > 64 µg/mL | > 64 µg/mL | > 64 µg/mL | < 20% | 
CCCC/C=C/C=C(\C)C(=O)c1c(O)cc(C(C)CC/C=C/NC(=O)OC)oc1=O (centres undefined) | > 64 µg/mL | 16 µg/mL (≈ 38.3 µM) | 2 µg/mL (≈ 4.79 µM) |  | 1040 nM
CCCC/C(C)=C/C=C(\C)C(=O)c1c(O)cc(C(C)CC/C=C/NC(=O)OC)oc1=O (centres undefined) | > 64 µg/mL | 1 µg/mL (≈ 2.32 µM) | 2 µg/mL (≈ 4.63 µM) |  | 920 nM
CCCC/C(C)=C/C=C(\C)C(=O)c1c(O)cc(C(C)CCCCNC(=O)OC)oc1=O (centres undefined) | > 64 µg/mL | 64 µg/mL (≈ 148 µM) | 8 µg/mL (≈ 18.5 µM) |  | 4000 nM
CCCC/C(C)=C/C=C(\C)C(=O)c1c(O)cc(C(C)CC/C=C/C(=O)OC)oc1=O (centres undefined) | > 64 µg/mL | > 64 µg/mL | > 64 µg/mL | < 20% | 
CCCC/C(C)=C/C=C(\C)C(=O)c1c(O)cc(C(C)Cc2ccc(NC(=O)OC)cc2)oc1=O (centres undefined) | > 64 µg/mL | > 64 µg/mL | > 64 µg/mL | < 20% | 
CCCC/C(C)=C/C=C(\C)C(=O)c1c(O)cc(C(C)CC/C=C/NC(=O)OCCN(C)C)oc1=O (centres undefined) | > 64 µg/mL | > 64 µg/mL | > 64 µg/mL | < 20% | 
CCCC/C(C)=C\C=C(\C)C(=O)c1c(O)cc(C(C)CC/C=C/NC(=O)OC)oc1=O (centres undefined) | > 64 µg/mL | 16 µg/mL (≈ 37.1 µM) | 16 µg/mL (≈ 37.1 µM) |  | 2500 nM
CCCC/C(C)=C/C=C(\C)C(=O)c1c(O)cc(C(C)Cc2cccc(NC(=O)OC)c2)oc1=O (centres undefined) | > 64 µg/mL | > 64 µg/mL | > 64 µg/mL | < 20% | 
CCCC/C(C)=C/C=C(\C)C(=O)c1c(O)cc(C(C)CC/C=C\NC(=O)OC)oc1=O (centres undefined) | > 64 µg/mL | 4 µg/mL (≈ 9.27 µM) | 4 µg/mL (≈ 9.27 µM) |  | 1260 nM
CCCC/C(C)=C/C=C(\C)C(=O)c1c(OC)cc(C(C)CC/C=C/NC(=O)OC)oc1=O (centres undefined) | > 64 µg/mL | > 64 µg/mL | > 64 µg/mL |  | 4200 nM
CCCC/C(C)=C/CNC(=O)c1c(O)cc(C(C)CC/C=C/NC(=O)OC)oc1=O (centres undefined) | > 64 µg/mL | > 64 µg/mL | > 64 µg/mL | < 20% | 
CCCC/C(C)=C/C=C(\C)C(=O)c1c(O)cc(CCC/C=C/NC(=O)OC)oc1=O [DESMETHYL MYXOPYRONIN B] | > 64 µg/mL | 4 µg/mL (≈ 9.58 µM) | 1 µg/mL (≈ 2.4 µM) |  | 340 nM
